Key:
U-937 [1] = assay: Induction of rat C/EBPalpha expression transfected in human U937 cells after 24 hrs by luciferase reporter gene assay relative to ATRA; format: functional
Outline: (§1)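 Engineered U937 line (4X C/EBPα binding site driving a luciferase reporter) incubated 24 h with or without sample in 384-well plates, in triplicate, across multiple 2-fold doses. Luminescence was read after adding Britelite reagent. ATRA ran on each plate as positive control. Fold induction was normalized to ATRA induction.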

U-937 [2] = assay: Induction of rat C/EBPalpha expression transfected in human U937 cells at 50 uM after 24 hrs by luciferase reporter gene assay relative to ATRA; format: functional; outline: as §1
U-937 [3] = assay: Cytotoxicity against human U937 cells after 24 hrs by alamar blue assay; format: cell-based; settings: U-937, 24 h
Outline: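 U937 cells exposed to test sample for 24 h in 384-well format. Toxicity read by Alamar Blue fluorescence and expressed as growth relative to untreated U937 cells. Value is the concentration giving 50% growth inhibition, from multiple 2-fold doses tested in triplicate.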

[4] = Cytotoxicity against human U937 cells assessed as cell growth at 50 uM after 24 hrs by alamar blue assay; format: cell-based, U-937; settings: read-out: Activity
Outline: (§2)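 U937 cells engineered with a multimerized C/EBPα binding site driving luciferase were incubated with compound in 384-well format, in triplicate, at multiple 2-fold doses. Toxicity was read by Alamar Blue fluorescence. Growth is expressed relative to untreated U937 cells.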

U-937 [5] = assay: Induction of rat C/EBPalpha expression transfected in human U937 cells at 3.1 uM after 24 hrs by luciferase reporter gene assay relative to ATRA; format: functional
Outline: (§3)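 U937 cells carry a luciferase reporter driven by a multimerized C/EBPα binding site (U937 4X C/EBPα). Cells incubated 24 h with or without test sample in 384-well plates, then luciferase read by luminescence. ATRA included on each plate as positive control, and fold induction normalized to ATRA. Multiple 2-fold doses tested in triplicate.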

[6] = Cytotoxicity against human U937 cells assessed as cell growth at 3.1 uM after 24 hrs by alamar blue assay; format: cell-based, U-937; settings: read-out: Activity
Outline: (§4)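 U937 cells incubated 24 h with test sample in multiple 2-fold doses, tested in triplicate, in 384-well format. Cell growth read by Alamar Blue fluorescence relative to untreated U937 cells. Value is growth at the concentration giving maximum C/EBPα fold induction.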

U-937 [7] = assay: Induction of rat C/EBPalpha expression transfected in human U937 cells at 12 uM after 24 hrs by luciferase reporter gene assay relative to ATRA; format: functional; outline: as §1
[8] = Cytotoxicity against human U937 cells assessed as cell growth at 12 uM after 24 hrs by alamar blue assay; format: cell-based, U-937; settings: read-out: Activity; outline: as §2
U-937 [9] = assay: Induction of rat C/EBPalpha expression transfected in human U937 cells at 0.78 uM after 24 hrs by luciferase reporter gene assay relative to ATRA; format: functional; outline: as §3
[10] = Cytotoxicity against human U937 cells assessed as cell growth at 0.78 uM after 24 hrs by alamar blue assay; format: cell-based, U-937; settings: read-out: Activity; outline: as §4
U-937 [11] = assay: Induction of rat C/EBPalpha expression transfected in human U937 cells at 25 uM after 24 hrs by luciferase reporter gene assay relative to ATRA; format: functional; outline: as §1
[12] = Cytotoxicity against human U937 cells assessed as cell growth at 25 uM after 24 hrs by alamar blue assay; format: cell-based, U-937; settings: read-out: Activity; outline: as §2
U-937 [13] = assay: Induction of rat C/EBPalpha expression transfected in human U937 cells after 24 hrs by luciferase reporter gene assay relative to control; format: functional; outline: as §3
HL-60 = assay: Induction of rat C/EBPalpha expression transfected in human HL60 cells after 24 hrs by luciferase reporter gene assay relative to control; format: functional
U-937 [14] = assay: Induction of rat C/EBPalpha expression transfected in human U937 cells at 6.2 uM after 24 hrs by luciferase reporter gene assay relative to ATRA; format: functional; outline: as §3
[15] = Cytotoxicity against human U937 cells assessed as cell growth at 6.2 uM after 24 hrs by alamar blue assay; format: cell-based, U-937; settings: read-out: Activity; outline: as §4

COc1cc2c3cc1Oc1c(OC)c(OC)cc4c1[C@H](Cc1ccc(O)c(c1)-c1cc(ccc1OC)C[C@H]3N(C)CC2)N(C)CC4 [FUNIFERINE]
MED (U-937 [1]): 12 µM
fold change (FC) (U-937 [2]): 2.2
IC50 (U-937 [3]): > 50 µM
viability at 24 h, 50 µM [4]: 94%

COc1cc2c3c4c1Oc1cc5c(cc1O4)[C@@H](Cc1ccc(O)c(c1)Oc1ccc(cc1)C[C@@H]3N(C)CC2)N(C)CC5 [TRIGILLETINE]
MED (U-937 [1]): >50 µM
fold change (FC) (U-937 [5]): 0.8
IC50 (U-937 [3]): 50 µM
viability at 24 h, 3.1 µM [6]: 108%

COc1ccc2cc1-c1cc(ccc1O)C[C@H]1c3cc4c(cc3CCN1C)Oc1c(OC)cc3c(c1O4)[C@H](C2)N(C)CC3 [TILIACORININE]
MED (U-937 [1]): 12 µM
fold change (FC) (U-937 [7]): 1.9
IC50 (U-937 [3]): 25 µM
viability at 24 h, 12 µM [8]: 63%

COC1=CC2=C3[C@H](Cc4cc5c(c(c4)Oc4ccc(cc4)C[C@H]4c6cc7c(cc6CCN4C)OC[C@@]3(O7)C1=O)OCO5)N(C)CC2 [REPANDULINE]
MED (U-937 [1]): 50 µM
fold change (FC) (U-937 [2]): 1.5
IC50 (U-937 [3]): > 50 µM
viability at 24 h, 50 µM [4]: 67%

COc1ccc2cc1Oc1ccc(cc1)C[C@H]1NCCc3cc(OC)c(cc31)Oc1c(O)c(OC)cc3c1CCN(C)[C@@H]3C2 [NORPANURENSINE]
MED (U-937 [1]): 12 µM
fold change (FC) (U-937 [2]): 2.5
IC50 (U-937 [3]): > 50 µM
viability at 24 h, 50 µM [4]: 113%

COc1ccc2cc1Oc1ccc(cc1)C[C@H]1c3c(cc4c(c3Oc3cc5c(cc3OC)CCN(C)[C@@H]5C2)OCO4)CCN1C [CEPHARANTHINE]
MED (U-937 [1]): 12 µM
fold change (FC) (U-937 [7]): 1
IC50 (U-937 [3]): > 50 µM
viability at 24 h, 12 µM [8]: 87%

COc1ccc(C[C@H]2c3cc(OC)c(OC)c(OC)c3CC[N+]2(C)C)cc1Oc1ccc(C[C@H]2c3cc4c(c(OC)c3CC[N+]2(C)C)OCO4)cc1.[I-].[I-] [THALISTYLINE DIMETHOIODIDE]
MED (U-937 [1]): >50 µM
fold change (FC) (U-937 [5]): 0.4
IC50 (U-937 [3]): > 50 µM
viability at 24 h, 3.1 µM [6]: 116%

COc1ccc(C[C@H]2c3cc(OC)c(OC)c(OC)c3CC[N+]2(C)C)cc1Oc1ccc(C[C@H]2c3cc(OC)c4c(c3CCN2C)OCO4)cc1.[Cl-] [THALISTYLINE]
MED (U-937 [1]): >50 µM
fold change (FC) (U-937 [9]): 0.9
IC50 (U-937 [3]): > 50 µM
viability at 24 h, 0.78 µM [10]: 133%

COc1ccc2cc1Oc1ccc(cc1)C[C@@H]1c3cc(c(OC)cc3CCN1C)Oc1c(OC)c(OC)cc3c1[C@H](C2)N(C)CC3 [ISOTETRANDRINE]
MED (U-937 [1]): 12 µM
fold change (FC) (U-937 [11]): 1.2
IC50 (U-937 [3]): > 50 µM
viability at 24 h, 25 µM [12]: 69%

COc1cc2c3cc1Oc1cc(ccc1O)C[C@@H]1c4c(cc(OC)c(O)c4Oc4cccc(c4)C[C@H]3N(C)CC2)CCN1C [CHONDODENDRINE]
MED (U-937 [1]): 12 µM
fold change (FC) (U-937 [11]): 1.9
IC50 (U-937 [3]): > 50 µM

CC1=C(/C=C/C(C)=C/C=C/C(C)=C/C(=O)O)C(C)(C)CCC1 [TRETINOIN]
fold change (FC) (U-937 [13]): 2
fold change (FC) (HL-60): 2

COc1ccc(CC2c3cc(OC)c(OC)cc3CCN2C)cc1OC (stereo unspecified) [LAUDANOSINE]
MED (U-937 [1]): >50 µM
fold change (FC) (U-937 [11]): 0

COc1cc2c3c(O)c1OCc1ccc(cc1)C[C@@H]1c4c(cc(OC)c(OC)c4Oc4ccc(cc4)CC3=NCC2)CCN1C [CISSAMPAREINE]
MED (U-937 [1]): >50 µM
fold change (FC) (U-937 [5]): 0.5
IC50 (U-937 [3]): > 50 µM
viability at 24 h, 3.1 µM [6]: 78%

COc1cc2c3cc1Oc1c(OC)c(OC)cc4c1[C@H](Cc1cc5c(c(c1)Oc1ccc(cc1)C[C@@H]3N(C)CC2)OCO5)N(C)CC4 [TENUIPINE]
MED (U-937 [1]): 25 µM
fold change (FC) (U-937 [11]): 1.4
IC50 (U-937 [3]): > 50 µM
viability at 24 h, 25 µM [12]: 105%

COc1ccc2cc1Oc1ccc(cc1)C[C@H]1c3c(cc(OC)c(O)c3Oc3cc4c(cc3OC)CCN(C)[C@@H]4C2)CCN1C [HOMOAROMOLINE]
MED (U-937 [1]): 3.1 µM
fold change (FC) (U-937 [2]): 1.9
IC50 (U-937 [3]): > 50 µM
viability at 24 h, 50 µM [4]: 80%

COc1cc2c(cc1Oc1ccc(OC)c3c1C[C@H]1c4c(cc(OC)c(OC)c4-3)CCN1C)C[C@H]1c3c(cc(OC)c(OC)c3-2)CCN1C
MED (U-937 [1]): >50 µM
fold change (FC) (U-937 [11]): 0.9
IC50 (U-937 [3]): > 50 µM
viability at 24 h, 25 µM [12]: 61%

COc1cc2c3cc1Oc1c(OC)c(OC)cc4c1[C@@H](Cc1ccc(O)c(c1)Oc1ccc(cc1)C[C@@H]3N(C)CC2)N(C)CC4 [BERBAMINE]
MED (U-937 [1]): 25 µM
fold change (FC) (U-937 [2]): 1.2
IC50 (U-937 [3]): > 50 µM
viability at 24 h, 50 µM [4]: 70%

COc1cc2c(cc1O)[C@H]1Cc3c(cc(OC)c(OC)c3Oc3cc4c(cc3OC)CCN(C)[C@@H]4Cc3ccc(O)cc3)[C@@H](C2)N1C [HERVELINE O]
MED (U-937 [1]): >50 µM
fold change (FC) (U-937 [11]): 0.46
IC50 (U-937 [3]): > 50 µM
viability at 24 h, 25 µM [12]: 108%

COc1ccc2cc1Oc1ccc(cc1)C[C@H]1c3cc(c(OC)cc3CCN1C)Oc1c(OC)c(OC)cc3c1[C@H](C2)N(C)CC3 [FANCHININ]
MED (U-937 [1]): >50 µM
fold change (FC) (U-937 [11]): 0.9
IC50 (U-937 [3]): > 50 µM
viability at 24 h, 25 µM [12]: 69%

COc1ccc2cc1Oc1ccc(cc1)C[C@H]1c3cc(c(OC)cc3CCN1C)Oc1c(O)c(OC)cc3c1[C@H](C2)N(C)CC3 [FANGCHINOLINE]
MED (U-937 [1]): 25 µM
fold change (FC) (U-937 [2]): 2
IC50 (U-937 [3]): > 50 µM
viability at 24 h, 50 µM [4]: 102%

COc1cc2c3cc1Oc1c(O)c(OC)cc4c1[C@@H](Cc1ccc(O)c(c1)Oc1ccc(cc1)C[C@@H]3N(C)CC2)N(C)CC4 [OBAMEGINE]
MED (U-937 [1]): 3 µM
fold change (FC) (U-937 [7]): 2.6
IC50 (U-937 [3]): 25 µM
viability at 24 h, 12 µM [8]: 89%

COc1ccc2cc1Oc1ccc(cc1)C[C@@H]1c3cc(c(OC)cc3CCN1C)Oc1c(OC)c(OC)cc3c1[C@@H](C2)N(C)CC3 [PHAEANTHINE]
MED (U-937 [1]): >50 µM
fold change (FC) (U-937 [7]): 0.75
IC50 (U-937 [3]): 50 µM
viability at 24 h, 12 µM [8]: 104%

COc1ccc2cc1Oc1ccc(cc1)C[C@@H]1c3c(cc(OC)c4c3Oc3cc5c(cc3O4)CCN[C@@H]5C2)CCN1C [TELOBINE]
MED (U-937 [1]): 1.5 µM
fold change (FC) (U-937 [5]): 1.9
IC50 (U-937 [3]): 12 µM
viability at 24 h, 3.1 µM [6]: 82%

COc1ccc2cc1Oc1ccc(cc1)CC1=NCCc3cc(OC)c(OC)c(c31)Oc1cc3c(cc1OC)CCN(C)[C@@H]3C2 [EPISTEPHANINE]
MED (U-937 [1]): >50 µM
fold change (FC) (U-937 [14]): 0.9
IC50 (U-937 [3]): > 50 µM
viability at 24 h, 6.2 µM [15]: 99%
